Arrestin-AP2 inh – inhibitors of human beta-arrestin and AP2 interaction; inhibition, % at 10 µM; AID 504490; 340,000 compounds, 0.31% hits; FITC-arrestin peptide / GST-AP2 beads, flow cytometry; AP2 beta2 appendage carries R879A mutation;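 active = inhibition above a set limit, near 3 SD of compounds lacking own fluorescence, cut at about 54% in these data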;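 also: plate controls were DMSO wells for no effect and 5 µM unlabelled arrestin peptide for full effect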
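Assay system: GST-AP2 R879A bound to glutathione beads, E. coli-expressed; Medium: PBS with 0.05% Tween 20 and 0.1% BSA; Also added: fluorescein-tagged arrestin peptide at 50 nM final; Timing: 12 min plus 1 h, RT; Measured by: flow cytometry, FL1 (488/535 nm); Evaluation: percent drop in bead-associated FITC signal.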
Myeloid diff MLP – compounds promoting myeloid differentiation | ER-HoxA9 myeloid progenitors, lysozyme-GFP differentiation, flow cytometry | calls only at 10 µM | 360,000 compounds, 1% hits | AID 624256;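 active = normalized GFP-positive differentiation at or above the plate's own cutoff, the solvent-only control mean plus 3 SD; inconclusive = no clear call, values can overlap the other calls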;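 also: cells exposed to compound for four days before flow analysis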
ATG4B inh – inhibitors of human ATG4B cysteine protease; Q9Y4P1; ATG4B cleavage of LC3-PLA2, NBD-HPC fluorescence, 1 h; inhibition, % at 8.33 µM; 340,000 compounds, 0.51% hits; in the data active = inhibition above about 40%
Granule exo inh – blocks lytic granule exocytosis; TALL-104 LAMP-1 surface exposure, flow cytometry; cells stimulated with thapsigargin and PMA; AID 651702; 360,000 compounds, 0.66% hits; inhibition, % at 10 µM;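 active = inhibition above about 55%, limit read from the data; inconclusive = no clear call, values can overlap the other calls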
ABCB6 inh MLPCN – human ABCB6 transporter inhibition; Q9NP58; K562-ABCB6 porphyrin accumulation, flow cytometry, 1 h; stronger effect = lower value; fluorescence ratio to DMSO, % at 10 µM; 360,000 compounds, 0.19% hits;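 active = fluorescence ratio to DMSO below 75%, the collection mean minus 3 SD; inconclusive = too few cells collected in the well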;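 also: signal is porphyrin accumulated inside mitochondria; 100% equals median channel fluorescence of DMSO control wells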
NRP1-CendR mod – alters CendR peptide binding to human NRP-1; O14786; FAM-RPARPAR peptide binding to NRP-1, fluorescence polarization; inhibition, % at 25 µM; 360,000 compounds, 0.85% hits; AID 602438;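 active = inhibition or corrected inhibition above about 18%, plus a signal ratio from 0.5 to 1.5, limit read from the data, passing the limit was not always enough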
An asterisk follows results filed as active; i = inactive; ? = inconclusive; nt = no result shown; + = active, no number; ! = not active in a repeat. Shown are actives, neighbours in structure and some others; about 3.3% of the full set was active somewhere.

SMILES | Arrestin-AP2 inh | Myeloid diff MLP | ATG4B inh | Granule exo inh | ABCB6 inh MLPCN | NRP1-CendR mod
FC(F)(F)c1cc(C(F)(F)F)n2nc(-c3sccc3-n3cccc3)cc2n1 | 11 | + | -6 | 0 | 100 | -2
NNC(=O)c1[nH]c2ccc(Br)cc2c1-c1ccccc1 | 31 | + | -4 | 20 | 101 | 12
Cc1nn(C)c(C)c1S(=O)(=O)N(CC(=O)N1CCc2ccccc21)c1ccc(C(C)C)cc1 | -1 | + | -7 | 2 | 79 | -4
CCOC(=O)N1CCN(S(=O)(=O)c2c(C(=O)N3CCCCC3)c(C)n(C)c2C)CC1 | 0 | + | 10 | -1 | 96 | -4
O=C1C=C(NCc2ccccc2)c2ccccc2C1=O | 7 | + | 40 | 82* | 135 | 4
C=C1C[C@@]23CCC4[C@@](C)(CCC[C@@]4(C)C(=O)O)C2CC[C@]1(O)C3 (some centres undefined) | 2 | i | -17 | 12 | 89 | 32*
N#Cc1c2c(c(=S)n(-c3ccccc3)c1N)CCCC2 | -6 | + | 4 | -3 | 120 | 10
CC1=C(C)CC(C(=O)N2CCN(Cc3ccc4c(c3)OCO4)CC2)C(C(=O)O)C1 (centres undefined) | 2 | i | -7 | 2 | 97 | 2
CCOC(CNC(=O)C(=O)Nc1cc2c3c(c1)CCN3C(=O)CC2)OCC | 35 | ? | -7 | -4 | 103 | 1
N[C@@H](Cc1cc(I)c(Oc2ccc(O)c(I)c2)c(I)c1)C(=O)O | 1 | i | 84*! | 2 | 103 | -81
CC(C)c1ccc(S(=O)(=O)/N=C2\C=C(NS(=O)(=O)c3ccccc3)C(=O)c3ccccc32)cc1 | -3 | nt | -29 | 15 | 99 | 31*
CC(=O)OC[C@]12CC[C@H]3[C@@](C)(CC[C@H]4C(C)(C)CCC[C@]34C)[C@@H]1CC(C1=CC(=O)OC1O)O2 (some centres undefined) | nt | i | nt | 86* | 95 | -132
COc1cc(C(=O)Oc2c(CN3CCOCC3)cc(Cl)c3cccnc23)cc(OC)c1OC | 20 | + | -5 | 7 | 97 | 1
COc1cccc2c1NC(C(=O)O)C1CC=CC21 (centres undefined) | 8 | i | 18 | -3 | 105 | 42*
CCn1c(SC(C)C(=O)NC2CCCc3ccccc32)nnc1-c1cccs1 (centres undefined) | 24 | i | -4 | 0 | nt | 34*
COc1ccc(S(=O)(=O)Nc2cc(C(C)C)c(O)cc2C)cc1 | 1 | i | -8 | -1 | 97 | 12
COCCC(=O)N1CCC(Oc2ccc(C(=O)NCCn3cccn3)cc2)CC1 | 40 | i | -2 | -5 | 97 | 36*
O=C(c1ccccc1)c1c2c(cc3sc4ccccc4[n+]13)-c1cccc3cccc-2c13 | 34 | ? | 30 | 88* | 404 | 6
COc1ccc(S(=O)(=O)N2CCN(C)CC2)cc1Br | -10 | i | -8 | -1 | 96 | -9
CN1CCN(S(=O)(=O)c2ccc(NC(=S)NC(=O)c3ccc(Cl)cc3)cc2)CC1 | 27 | i | -5 | 0 | 93 | 0
O=[N+]([O-])c1cc(S(=O)(=O)N2CCOCC2)ccc1OCc1cccc(Cl)c1 | -3 | i | 6 | 3 | 95 | 5
Cc1cccc(N2C(=O)/C(=C/c3cccnc3)SC2=S)c1 | 30 | i | 10 | 6 | 97 | 8
CC(C)(CNC(=O)c1ccc(Br)o1)CNC(=O)c1ccc(Br)o1 | -4 | i | -4 | 0 | 99 | 2
CN(CCCC(=O)NCc1ccco1)S(=O)(=O)c1ccccc1 | 18 | + | 5 | -1 | 97 | -3
Cc1[nH]c2ccccc2c1C(=O)COC(=O)c1c(-c2c(F)cccc2Cl)noc1C | -15 | i | -5 | -1 | 97 | -7
SMILES | Arrestin-AP2 inh | Myeloid diff MLP | ATG4B inh | Granule exo inh | ABCB6 inh MLPCN | NRP1-CendR mod
COc1ccc(NC(=O)N(C2CCCCC2)C(C)c2ccco2)c(OC)c1 (centres undefined) | -1 | i | -11 | 0 | 100 | -1
COc1cccc(-c2cnc3c(NC=O)cc(-c4ccc(N(C)C)cc4)cn23)c1 | nt | i | nt | -10 | 108 | -84
CCOC(=O)C1(CC2CC2)CCN(C(=O)c2ocnc2C)CC1 | -13 | + | -7 | 2 | 92 | 18
Cc1nc(C)c(C(=O)OCC(=O)Nc2ccccc2)s1 | 7 | i | -1 | -5 | 95 | -14
O=C(NCCCN1CCOCC1)C1CC(=O)N(CCc2ccccc2)C1 (centres undefined) | 4 | i | 0 | 1 | 87 | 1
Cc1ccc(C(=O)CSc2nc3cccnc3n2C)cc1 | 0 | + | -12 | -1 | 96 | -4
Nc1c2c(nn1-c1ccc(F)cc1)CSC2 | 29 | i | -3 | 11 | 95 | 8
Cc1cccc(C)c1OCCN1CCCC1 | 0 | i | -2 | -6 | 93 | 28*
NC(=O)C(c1ccc(Sc2ccccc2)nn1)c1ccc(Cl)cc1Cl (centres undefined) | -6 | i | -3 | -5 | 102 | -1
CCOC(=O)/C(=C/C=C1\Sc2cc(C)c(C)cc2N1CC)C(C)=O | 36 | + | 4 | 6 | 130 | 128
CCOC(=O)CNC(=O)c1cn(CC(C)C)c(=O)c2cc(OC)c(OC)cc12 | -6 | i | -5 | -3 | 93 | -1
COc1ccccc1N1C(C)=CC(=C(C#N)c2nc3ccccc3s2)C=C1C | 27 | + | 14 | -1 | 106 | -7
O=C(Cn1c(=O)c2cccn2c2cccnc21)N1CCN(c2ccc(Cl)cc2)CC1 | 38 | i | -2 | 11 | 98 | -12
Cc1nc(Nc2ccc(S(=O)(=O)N3CCCCC3C)cc2)c2nnn(Cc3ccccc3)c2n1 (centres undefined) | 5 | + | -6 | -2 | 94 | 3
CCOC(=O)C1CCCN(Cc2ccc(OC)c(OCc3ccccc3)c2)C1 (centres undefined) | 7 | i | -1 | -1 | 93 | 23*
Cn1c(=O)c2c(nc(N3CCN(C(=O)c4ccco4)CC3)n2CCSc2ncccn2)n(C)c1=O | 2 | i | -2 | 6 | 92 | -2
CNc1ncnc(Sc2ccc(Cl)cc2)c1[N+](=O)[O-] | 12 | i | -2 | 8 | 98 | -19
Cc1ccc(NC(=O)CSc2nnc(-c3ccc(S(=O)(=O)N4CCCC4)cc3)o2)cc1C | 6 | i | 6 | 2 | 103 | 26*
COc1ccccc1OCC(=O)N/N=C1/C=C(C)CC1 | -6 | i | 8 | 0 | 100 | -4
COCC(=O)NCc1ccc2c(c1)cc(C)n2C | 7 | i | -10 | -3 | 106 | -1
